Drawing on ChEMBL document CHEMBL4513216, “Probing the Open Global Health Chemical Diversity Library for Multistage-Active Starting Points for Next-Generation Antimalarials” (ACS Infect Dis, 2020), this text covers cytotoxicity for 69 compounds.

Each structure is given as a SMILES string.

The nature of the data set: Toxicity liver stage against HepG2, at 10uM. The data set is classed as cell-based. Also on record: test concentration 10 uM, cell line HepG2-A16-CD81EGFP. Conditions: human, HepG2-A16-CD81EGFP cells; read-out: INHIBITION
The method, boiled down:
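Uninfected HepG2-A16-CD81EGFP cells, 3 × 10^3 per well, 1536-well, plated on prespotted compound at 10 μM final, parasite-free screening media added to match infected plates; puromycin 10 μM positive, DMSO 0.5% negative; run in parallel with 48 h PbLuc assay at 37 °C, 5% CO2; viability by CellTiter-Glo luminescence, normalized to controls.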
With `CO[C@H]1CNC[C@@H]1NC(=O)c1cc(C)nc2ccc(C)cc12`, the cytotoxicity at 10 µM is 1.25%.

`CCOc1c(Br)cc(CNC(C)c2nnc3n2CCC3)cc1OC` (centres undefined): the cytotoxicity at 10 µM was -40.9%.

Turning to `Cc1cc(C[C@@H]2COC[C@@H]2NC(=O)CN2CCCC2)on1`, the cytotoxicity at 10 µM is -30.2%.

Regarding `Cn1c(CN2CCN(CC3CC3)CC2)nnc1C1CCC1`, the cytotoxicity at 10 µM was -26.7%.

`COC(=O)[C@H]1CCCCN1C(=O)c1cccc(-n2cccn2)c1`: the cytotoxicity at 10 µM is -8.29%.

On to `CN1CCC/C1=N\S(=O)(=O)c1ccc(NC(=O)c2ccc(Cl)s2)cc1`, for which the cytotoxicity at 10 µM is 1.55%.

Take `Cc1nc2ccccn2c1CC(=O)N[C@@H]1CC[C@@H](N2CCCC2)[C@@H]1O`: the cytotoxicity at 10 µM was -12.4%.

Consider `CCn1cc(-n2cc3nc(N4CCOCC4)[nH]cc-3c2=O)cn1`, for which the cytotoxicity at 10 µM was determined as 3.43%.

Turning to `CCCc1nc(N2CCCC3(CCNC3)C2)c2cnn(C)c2n1` (centres undefined), the cytotoxicity at 10 µM is -47.8%.

Take `O=C(COc1coc(CN2CCSCC2)cc1=O)c1ccccc1`: the cytotoxicity at 10 µM was determined as 9.21%.

For `O=C(NCCc1c[nH]cn1)C1CCCN(C2CCOCC2)C1` (centres undefined), the cytotoxicity at 10 µM was 1.58%.

Take `O=C(N[C@@H]1CN(Cc2ccc3[nH]ccc3c2)C[C@H]1O)c1cscn1`: the cytotoxicity at 10 µM is -7.11%.

On to `CC(C)(C(=O)N1CCC(CS(N)(=O)=O)CC1)c1ccccc1F`, for which the cytotoxicity at 10 µM is 6.03%.

As to `Cc1cc(C)cc(N(CCC#N)C(=O)CN2CCCC2c2cccs2)c1` (centres undefined), the cytotoxicity at 10 µM was -1.61%.

`Cc1nc(O)c2nnn(C[C@H]3CCCN3C(=O)c3ccccc3F)c2n1`: the cytotoxicity at 10 µM was -20.4%.

For `CC(C)=CCN1C[C@@H]2CC[C@H]1CN(C(=O)Cn1c(C)cc(C)nc1=O)C2`, the cytotoxicity at 10 µM is -4.36%.

Turning to `CN(CCCc1nccn1C)C(=O)C1CCN(C(=O)C2CC2)CC1`, the cytotoxicity at 10 µM is -4.49%.

Consider `CN(C)CCN1CCC2(CCN(C(=O)c3cccnc3)CC2)C1=O`, for which the cytotoxicity at 10 µM amounted to 2.61%.

With `O=C(Nc1ccccc1)c1ccc(NCc2ccccc2CO)nn1`, the cytotoxicity at 10 µM turned out to be 4.34%.

Take `Cc1cc(C(=O)NCCN2CCCCCC2)nn1C(C)(C)C`: the cytotoxicity at 10 µM is 2.45%.

For `CC(C)COC1CCN(C(=O)c2ccc(C(F)(F)F)[nH]c2=O)CC1`, the cytotoxicity at 10 µM worked out at 0.0436%.

On to `N#Cc1nccnc1N1CCC(COCc2ccccc2)C1` (centres undefined), for which the cytotoxicity at 10 µM was 7.78%.

Regarding `CCC(=O)N1CCC(c2cncc(Oc3cccnc3)n2)CC1`, the cytotoxicity at 10 µM is -4.69%.

Take `Cn1c(C(=O)NCC2(N)CCCC2)cc2ccccc21`: the cytotoxicity at 10 µM came out at 7.8%.

Regarding `CCN1CC(C)(C)CN(C(=O)CCc2ccccc2)CC1=O`, the cytotoxicity at 10 µM was found to be 0.305%.

For the compound `CCCOc1ccc2c(c1)OCC(CNC1CCc3ncnn3C1)=C2` (centres undefined), the cytotoxicity at 10 µM was -6.63%.

As for `COCCc1ncc(CNC2(c3ccc(Cl)cc3)CC2)cn1`, the cytotoxicity at 10 µM was -17.3%.

With `CS(=O)(=O)N1CC[C@H]2O[C@H](C(=O)NCCc3ccncc3)CC[C@H]21`, the cytotoxicity at 10 µM was 4.41%.

Turning to `COCCN1C(=O)C[C@H]2[C@H]1CCN2Cc1ccccc1`, the cytotoxicity at 10 µM was -71.5%.

Turning to `Cn1cnnc1C1CCCN(C(=O)NCc2ccc3c(c2)OCO3)C1` (centres undefined), the cytotoxicity at 10 µM was -1.9%.

Take `CS(=O)(=O)N1CC[C@H]2O[C@@H](C(=O)NCc3ccco3)CC[C@H]21`: the cytotoxicity at 10 µM was 4.23%.

`CCOc1ccc(CN2C(=O)CC(C)(C(C)C)C2=O)nc1` (centres undefined): the cytotoxicity at 10 µM was -5.51%.

Consider `CNC(=O)[C@H]1C[C@@H]2CN(S(=O)(=O)c3ccc(C)cc3)C[C@@H]2N1C`, for which the cytotoxicity at 10 µM was -2.19%.

For the compound `CCC(=O)N1CCc2[nH]cnc2C12CCN(C(=O)c1snnc1C)CC2`, the cytotoxicity at 10 µM was found to be 13.9%.

Consider `COc1ccccc1CC(=O)NCc1c(C)nc2cc(=O)[nH]n2c1C`, for which the cytotoxicity at 10 µM is -6.8%.

For the compound `COc1ccccc1NCC(=O)NCc1cc[nH]n1`, the cytotoxicity at 10 µM was found to be 1.87%.

With `COc1cc(C)c(CN2CCC3(CC2)C(C(=O)O)CC(=O)N3C)cc1C` (centres undefined), the cytotoxicity at 10 µM is -8.58%.

Consider `O=C(CCc1ccsc1)Nc1cccnc1N1CCCC1`, for which the cytotoxicity at 10 µM is -7.07%.

As to `Cc1noc(C)c1CN1Cc2cn(C)nc2C(COCC2CC2)C1` (centres undefined), the cytotoxicity at 10 µM was -73%.

Consider `O=C1O[C@@H]2CN(Cc3cccc(O)c3)C[C@@H]2N1CCCN1CCOCC1`, for which the cytotoxicity at 10 µM is 0.476%.

Take `COC[C@]12COC[C@H]1CN(C(=O)C1CCSCC1)C2`: the cytotoxicity at 10 µM is 2.2%.

On to `CCOCC(O)CN1CCN(C(=O)Cc2ccc3c(c2)CCC3)CC1` (centres undefined), for which the cytotoxicity at 10 µM is -15.5%.

Consider `c1ccc(CCN2CCCC(c3noc(C4CC4)n3)C2)cc1` (centres undefined), for which the cytotoxicity at 10 µM is -3.62%.

Consider `O=C(Nc1nc(-c2ccccc2)ns1)N1CCC(CO)CC1`, for which the cytotoxicity at 10 µM came out at 9.11%.

Take `CCc1nnc2n1CCN(Cc1ccc(C(=O)N3CCCC3)cc1)C2`: the cytotoxicity at 10 µM is -3.29%.

Regarding `Cc1nc(CN2CCN(c3cc(CCN)ncn3)CC2)cs1`, the cytotoxicity at 10 µM was -145%.

Regarding `CSc1ccc2cc(CN(C)CCO)c(=O)[nH]c2c1`, the cytotoxicity at 10 µM was 5.76%.

On to `N#Cc1cn(C2CC2)c(=O)n(CC(O)c2ccc(Cl)cc2)c1=O` (centres undefined), for which the cytotoxicity at 10 µM is -5.78%.

Turning to `Cc1ccc(CNC(=O)c2nc3c(o2)CN(c2ncccn2)C3)o1`, the cytotoxicity at 10 µM is -5.58%.

For the compound `O=C(NCC1CC(=O)N(CCc2ccccc2)C1)c1ccc[nH]1` (centres undefined), the cytotoxicity at 10 µM was -0.553%.

In the case of `O=C(CC1=CCCCC1)Nc1ncn(CC(=O)N2CCCCCC2)n1`, the cytotoxicity at 10 µM was determined as 1.72%.

Take `NC(=O)C1CCN(C(=O)c2cccn2Cc2cccs2)CC1`: the cytotoxicity at 10 µM is -4.08%.

Turning to `COCCN(CCOC)S(=O)(=O)N(C)Cc1ccncc1`, the cytotoxicity at 10 µM amounted to 8.07%.

`CC(=O)c1c(O)n(C)c2ccccc12`: the cytotoxicity at 10 µM is 1.64%.

In the case of `Cc1nc(C2CCCN(C(=O)c3ccc(N4CCCC4)nn3)C2)no1` (centres undefined), the cytotoxicity at 10 µM was -13.6%.

Regarding `Cc1cnc(C(=O)N2C[C@H]3CCCC(OCc4cccnc4)[C@H]3C2)cn1` (some centres undefined), the cytotoxicity at 10 µM is 3.51%.

With `O=C1[C@H]2CN(C3CCOC3)C[C@H]2CN1c1ccccc1` (some centres undefined), the cytotoxicity at 10 µM came out at 7.16%.

In the case of `CCNC(=O)NCc1ccc(-n2ccc(C(F)(F)F)n2)cc1`, the cytotoxicity at 10 µM was -4.7%.

Turning to `CN(C)CCN(Cc1ccc(F)cc1)C(=O)c1ccn(C)c(=O)c1`, the cytotoxicity at 10 µM is -4.62%.

On to `COc1cc(CNCc2ccnc(N3CCCCC3)c2)cc(OC)c1`, for which the cytotoxicity at 10 µM came to 28.9%.

For the compound `CC(C)n1cc(CN2CCCN(C(=O)c3cccn3C)CC2)cn1`, the cytotoxicity at 10 µM is 1.51%.

With `CCC1CN(C(=O)c2cnc(-c3ccccc3)s2)CCO1` (centres undefined), the cytotoxicity at 10 µM was -2.63%.

`CCOCCc1nc(Cc2ccccc2)n[nH]1`: the cytotoxicity at 10 µM is 7.9%.

With `Cc1nn(C)c(Oc2ccccc2)c1CNC1CCCCNC1=O` (centres undefined), the cytotoxicity at 10 µM turned out to be 2.56%.

On to `Cn1cc(C2CCCN2Cc2csc(Cc3ccccc3)n2)cn1` (centres undefined), for which the cytotoxicity at 10 µM was -1.19%.

As for `CN(C)C[C@@H]1C[C@@H]2CN(C(=O)Cc3cccs3)CC[C@@H]2N1C`, the cytotoxicity at 10 µM was 0.375%.

Take `CCn1cc(S(=O)(=O)NC2CCCN(CCCc3ccccc3)C2)cn1` (centres undefined): the cytotoxicity at 10 µM was 8.08%.

Regarding `CN(C)C1COC2(CCN(C(=O)c3cccc(Cl)c3)CC2)C1` (centres undefined), the cytotoxicity at 10 µM was -7.81%.

As to `Cc1cnccc1Cn1ccnc1C1CCOC1` (centres undefined), the cytotoxicity at 10 µM is -2.53%.
